The source made the active and inactive calls. No cut-off for these calls is given here.
Assays:
[1] = AUC(0 to t) in Sprague-Dawley rat at 1 mg/kg, iv measured upto 24 hrs by LC-MS/MS analysis; type: ADME, organism-based; design: dose 1 mg/kg, time < 24 hrs, route iv; details: in vivo
Outline: (§1)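 Male SD rats (6–9 or 6–8 weeks old, n = 3 per route) received a single 1 mg/kg iv or 5 mg/kg po dose. The vehicle was 5% DMSO/5% Solutol HS-15/90% water or 5% DMSO/95% HP-β-CD in water. Jugular blood was drawn into heparin at 0.083 (iv only), 0.25, 0.5, 1, 2, 4, 6 and 24 h. Plasma was analysed by LC-MS/MS. Values are mean ± SD.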

[2] = Tmax in Sprague-Dawley rat at 5 mg/kg, po measured upto 24 hrs by LC-MS/MS analysis; type: ADME, organism-based; details: in vivo; outline: as §1
enterovirus D68 [3] = test: Antiviral activity against Enterovirus-D68 US/MO/14-18947 infected in human RD cells assessed as reduction in virus induced cytopathic effect by measuring ATP level incubated for 72 hrs by cell titer-glo luminescent cell viability assay; type: functional, organism-based; details: Enterovirus D, US/MO/14-18947, RD
Outline: (§2)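 RD cells seeded at 1.5 × 10^4/well and grown 24 h, then given 100 TCID50 virus plus compound in 3-fold dilutions (0.01–200 μM). DMSO control. Incubated 37 °C for 72 h; ATP read by CellTiter-Glo luminescence and normalized to uninfected and infected controls. EC50 is the concentration giving 50% CPE reduction. Strains: STL-2014-12, US/KY/14-18953, US/MO/14-18947, Fermon.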

enterovirus D68 [4] = test: Antiviral activity against Enterovirus-D68 STL-2014-12 infected in human RD cells assessed as reduction in virus induced cytopathic effect by measuring ATP level incubated for 72 hrs by cell titer-glo luminescent cell viability assay; type: functional, organism-based; outline: as §2
[5] = Oral bioavailability in Sprague-Dawley rat at 5 mg/kg measured upto 24 hrs by LC-MS/MS analysis; type: ADME, organism-based; details: in vivo; outline: as §1
[6] = Selectivity index, ratio of CC50 for human RD cells to EC50 for Enterovirus-D68 fermon infected in human RD cells; type: toxicity, cell-based; details: read-out: Ratio CC50/EC50
Outline: (§3)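 EC50 came from a CPE reduction assay. RD cells (1.5 × 10^4 per well, grown 24 h) were infected with 100 TCID50 of the named strain and given 3-fold dilutions from 0.01 to 200 μM. After 72 h at 37 °C, ATP was read by CellTiter-Glo and normalized to infected and uninfected controls. CC50 came from uninfected cells under the same dilutions, 72 h and ATP readout. SI = CC50/EC50.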

[7] = Selectivity index, ratio of CC50 for human RD cells to EC50 for Enterovirus-D68 US/MO/14-18947 infected in human RD cells; type: toxicity, cell-based; details: read-out: Ratio CC50/EC50; outline: as §3
[8] = Cmax in Sprague-Dawley rat at 5 mg/kg, po measured upto 24 hrs by LC-MS/MS analysis; type: ADME, organism-based; design: dose 5 mg/kg, time < 24 hrs, route po; details: in vivo; outline: as §1
enterovirus D68 [9] = test: Antiviral activity against Enterovirus-D68 US/KY/14-18953 infected in human RD cells assessed as reduction in virus induced cytopathic effect by measuring ATP level incubated for 72 hrs by cell titer-glo luminescent cell viability assay; type: functional, organism-based; details: Enterovirus D, US/KY/14-18953, RD; outline: as §2
[10] = AUC (0 to infinity) in Sprague-Dawley rat at 1 mg/kg, iv measured upto 24 hrs by LC-MS/MS analysis; type: ADME, organism-based; design: dose 1 mg/kg, time < 24 hrs, route iv; details: in vivo; outline: as §1
enterovirus D68 [11] = test: Antiviral activity against Enterovirus-D68 fermon infected in human RD cells assessed as reduction in virus induced cytopathic effect by measuring ATP level incubated for 72 hrs by cell titer-glo luminescent cell viability assay; type: functional, organism-based; details: Enterovirus D; outline: as §2
[12] = Selectivity index, ratio of CC50 for human RD cells to EC50 for Enterovirus-D68 STL-2014-12 infected in human RD cells to; type: toxicity, cell-based; outline: as §3
[13] = C0 in Sprague-Dawley rat at 1 mg/kg, iv measured upto 24 hrs by LC-MS/MS analysis; type: ADME, organism-based; details: in vivo; outline: as §1
[14] = Half life in Sprague-Dawley rat at 5 mg/kg, po measured upto 24 hrs by LC-MS/MS analysis; type: ADME, organism-based; details: in vivo; outline: as §1
[15] = Half life in Sprague-Dawley rat at 1 mg/kg, iv measured upto 24 hrs by LC-MS/MS analysis; type: ADME, organism-based; details: in vivo; outline: as §1
[16] = AUC (0 to t) in Sprague-Dawley rat at 5 mg/kg, po measured upto 24 hrs by LC-MS/MS analysis; type: ADME, organism-based; design: dose 5 mg/kg, time < 24 hrs, route po; details: in vivo; outline: as §1
[17] = Selectivity index, ratio of CC50 for human RD cells to EC50 for Enterovirus-D68 US/KY/14-18953 infected in human RD cells; type: toxicity, cell-based; details: read-out: Ratio CC50/EC50; outline: as §3
[18] = AUC (0 to infinity) in Sprague-Dawley rat at 5 mg/kg, po measured upto 24 hrs by LC-MS/MS analysis; type: ADME, organism-based; design: time < 24 hrs, dose 5 mg/kg, route po; details: in vivo; outline: as §1
enterovirus D68 [19] = test: Antiviral activity against Enterovirus-D68 infected in human HeLa cells assessed as reduction in virus induced cytopathic effect incubated for […] by plaque reduction assay; type: functional, organism-based; details: Enterovirus D
RD = test: Cytotoxicity against human RD cells assessed as inhibition of cell viability by measuring ATP level incubated for 72 hrs by cell titer-glo luminescent cell viability assay; type: functional
Outline: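 Uninfected RD cells seeded at 1.5 × 10^4/well and grown 24 h, then exposed to compound in 3-fold dilutions (0.01–200 μM), with DMSO as cell control. ATP read by CellTiter-Glo luminescence after 72 h; CC50 is the 50% cytotoxic concentration.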

enterovirus D68 [20] = test: Antiviral activity against Enterovirus D68 infected in human RD cells assessed as reduction in thermal inactivation of virus at 55 degreeC at 12.5 uM incubated for 72 hrs by TCID50 assay; type: functional, organism-based
Outline: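 Compound at 12.5 μM or DMSO was incubated with EV-D68 (2 × 10^6 PFU/ml) at 33 °C for 30 min. The mixture was heated for 2 min at temperatures between 37 and 59 °C, then cooled to 4 °C. Residual titre was measured by TCID50 on RD cells: 10-fold virus dilutions, CPE scored after 72 h, Reed–Muench calculation.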

enterovirus D68 [21] = test: Antiviral activity against Enterovirus D68 infected in human RD cells assessed as inhibition of viral replication at 2 uM treated for 1 hr by qRT-PCR analysis; type: functional, organism-based
Outline: (§4)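 RD cells grown for 24 h were infected at 0 h with EV-D68 (MOI 0.01), and virus was washed off at 1 hpi. Compound at 2 μM or DMSO was added over set windows (0–1 h, after 1 hpi, or 0–14 h). Supernatants were collected at 14 hpi. Viral RNA copies were measured by qRT-PCR against a copy-number standard curve. Values are mean ± SD.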

enterovirus D68 [22] = test: Antiviral activity against Enterovirus D68 infected in human RD cells assessed as inhibition of viral replication at 2 uM treated for 14 hrs by qRT-PCR analysis; type: functional, organism-based; outline: as §4
enterovirus D68 [23] = test: Antiviral activity against Enterovirus D68 infected in human RD cells assessed as inhibition of viral replication at 1 uM incubated for 1.5 hrs by crystal violet staining based plaque formation assay; type: functional, organism-based
Outline: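 Overnight RD monolayers received serially diluted virus stock plus compound for 1.5 h. Supernatant was removed and cells were overlaid with 2× DMEM containing 2% low-melting agarose. At 72 hpi cells were fixed with 4% paraformaldehyde for 4 h at room temperature and stained with 1% crystal violet to count plaques.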

enterovirus D68 [24] = test: Antiviral activity against Enterovirus D68 infected in human RD cells assessed as inhibition of VP1 expression level incubated for 12 hrs by Hoechst 33342 staining based immunofluorescence assay; type: functional, organism-based; details: dose 0.1-10 µM, DDE = dose-dependent effect
Outline: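 RD cells were infected with EV-D68 at MOI 1 together with compound for 12 h. Cells were fixed in 4% formaldehyde for 30 min and permeabilized in 0.1% Triton X-100 for 30 min, then blocked with 5% bovine serum. Staining used rabbit anti-VP1 with an Alexa-546 secondary and 1 μM Hoechst33342 nuclear stain, imaged by fluorescence microscopy.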

enterovirus D68 [25] = test: Antiviral activity against Enterovirus D68 infected in human RD cells assessed as inhibition of VP1 expression level incubated for 1.5 hrs by Western blot analysis; type: functional, organism-based; details: dose 0.1-10 µM, DDE = dose-dependent effect
Outline: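 RD cells (8.0 × 10^4 per well) were grown for 24 h, then infected with EV-D68 at MOI 0.01 for 1.5 h with gradient-diluted compound or DMSO. Lysates were made at 12 hpi in RIPA buffer and run on 10% SDS-PAGE. Blots were probed with anti-EV-D68 VP1 and anti-tubulin antibodies, with HRP secondary and ECL detection.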

[26] = Metabolic stability in rat liver microsomes assessed as half life at 1 uM incubated upto 60 mins in presence of NADPH by LC-MS/MS analysis; type: ADME, Microsome; details: 1 h
Outline: (§5)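 Test compound at 1 μM final was incubated at 37 °C with 0.5 mg/mL liver microsomal protein and 1 mM NADPH, alongside a no-NADPH control. Samples were quenched at 0, 5, 15, 30 and 60 min into solution containing verapamil internal standard, then centrifuged and analysed by LC-MS/MS. t1/2 and intrinsic clearance were derived from the extent of metabolism.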

enterovirus D68 [27] = test: Antiviral activity against Enterovirus D68 infected in human RD cells assessed as increase in viral RNA release temperature at 10 ug/ml incubated for 15 mins by particle release thermal stability assay (reference value: 52 degree C); type: functional; details: dose 10 µg/ml, 0.25 h
[28] = Metabolic stability in Beagle dog liver microsomes assessed as half life at 1 uM incubated upto 60 mins in presence of NADPH by LC-MS/MS analysis; type: ADME, Canis lupus familiaris, Microsome; details: 1 h; outline: as §5
[29] = Metabolic stability in human liver microsomes assessed as half life at 1 uM incubated upto 60 mins in presence of NADPH by LC-MS/MS analysis; type: ADME, Microsome; details: 1 h; outline: as §5
[30] = Enterovirus D, STL-2014-12, RD, 72 h

Row | SMILES | AUCt [1] [ng·h/mL] | Tmax [2] [h] | EC50 (enterovirus D68 [3]) [nM] | F [5] [%] | selectivity ratio [6] | selectivity ratio [7] | Cmax [8] [ng/mL] | EC50 (enterovirus D68 [9]) [nM] | AUC [10] [ng·h/mL] | EC50 (enterovirus D68 [11]) [nM] | Ratio CC50/EC50 [12] | C0 [13] [ng/mL] | t1/2 [14] [h] | t1/2 [15] [h] | AUC [16] [ng·h/mL] | selectivity ratio [17] | AUC [18] [ng·h/mL] | EC50 (enterovirus D68 [4]; [30]) [nM] | CC50 (RD) [nM] | Activity (enterovirus D68 [20]) | further results
1 | CCc1nc(-c2cnc3ccc(-c4ccc(N)cc4)cc3c2)no1.Cl | 157 | 0.417 | 70 | 6.8 | > 185 | > 159 | 36.1 | 70 | 158 | 60 | > 139 | 1370 | 1.06 | 0.309 | 49.5 | > 159 | 53.8 |  |  |  | EC50 (enterovirus D68 [4]; rd): 80 nM
2 | Cc1cc(CCCOc2c(C)cc(-c3noc(C(F)(F)F)n3)cc2C)on1 [PLECONARIL] |  |  | 640 |  | > 333 | > 156 |  | 240 |  | 300 |  |  |  |  |  | > 417 |  | 400 | > 200000 | Active | selectivity ratio ([12]; RD cells, read-out: Ratio CC50/EC50): > 250; EC50 (enterovirus D68 [19]): 430 nM
3 | Nc1ccc(-c2ccc3ncc(-c4noc(C(F)(F)F)n4)cc3c2)cc1 [listing 1 of 2 here] |  |  |  |  |  |  |  |  |  |  |  |  |  |  |  |  |  |  |  | Active | Activity (enterovirus D68 [21]): Active; Activity (enterovirus D68 [22]): Active; Activity (enterovirus D68 [23]): Active; Activity (enterovirus D68 [24]): Dde; Activity (enterovirus D68 [25]): Dde
4 | Nc1ccc(-c2ccc3ncc(-c4noc(C(F)(F)F)n4)cc3c2)cc1 [listing 2 of 2 here] | 253 | 1 |  | 23.9 |  |  | 108 |  | 268 |  | > 50 | 637 | 1.21 | 1.92 | 307 |  | 320 | 50 | > 2500 |  | t1/2 [26]: 0.683 h; T (enterovirus D68 [27]): 55 °C; t1/2 [28]: 0.288 h; t1/2 [29]: 2.47 h
